Eleven molecules from ChEMBL document CHEMBL1142386, “Synthesis and structure-activity relationship studies in peripheral benzodiazepine receptor ligands related to alpidem” (Bioorg Med Chem, 2008) can be followed below.

The assay deals with Translocator protein (Rattus norvegicus, UniProt P16257). As to the kind of experiment: Displacement of [3H]PK115 from peripheral benzodiazepine receptor in Sprague-Dawley rat cortical membrane. The method, boiled down: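 Male Sprague–Dawley rats, 200–250 g; cerebral cortex homogenized in ice-cold PBS pH 7.4, washed twice by centrifugation at 40,000g. Filtration on PEI-presoaked GF/B filters, scintillation counting. IC50 from 6–10 concentrations in triplicate; mean ± SEM of three determinations.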
Chain of Translocator protein (P16257 whole entry, looked up): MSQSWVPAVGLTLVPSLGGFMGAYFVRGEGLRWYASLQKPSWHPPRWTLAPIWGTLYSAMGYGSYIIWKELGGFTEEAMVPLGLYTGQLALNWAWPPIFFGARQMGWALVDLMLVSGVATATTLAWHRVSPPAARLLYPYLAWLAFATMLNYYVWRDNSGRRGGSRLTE
A general note: Loss of bound radioactivity is the signal in a displacement assay; it reports binding, not function.
As usually defined, the IC50 is the concentration that inhibits the measured activity by half. A higher IC50 goes with weaker potency. The molecule `CN(Cc1ccccc1)C(=O)/C=C1\c2nc3ccccc3cc2C(=O)N1c1ccc(Cl)cc1` yielded a 50% inhibitory concentration (IC50) of 26 nM. Regarding `CN(C(=O)/C=C1\c2nc3ccccc3cc2C(=O)N1c1ccc(Cl)cc1)c1ccc(Cl)cc1`, the IC50 came out at 0.62 nM.

The molecule `COc1ccc(N(C)C(=O)/C=C2\c3nc4ccccc4cc3C(=O)N2c2ccc(Cl)cc2)cc1` had an IC50 of 0.9 nM. For `COc1ccc(NC(=O)/C=C2\c3nc4ccccc4cc3C(=O)N2c2ccc(Cl)cc2)cc1`, the IC50 is 76 nM. Against the preceding molecule, the IC50 is about 84-fold higher. `COc1ccc(N(C)C/C=C2\c3nc4ccccc4cc3C(=O)N2c2ccc(Cl)cc2)cc1` had an IC50 of 2360 nM. Consider `COc1ccc(N(C)C(=O)/C=C2\c3nc4ccccc4cc3C(=O)N2c2ccccc2)cc1`, for which the IC50 turned out to be 12 nM.

In turn, `CN(C(=O)/C=C1\c2nc3ccccc3cc2C(=O)N1c1ccccc1)c1ccc(Cl)cc1` returned an IC50 of 10 nM. Turning to `C#CCN(C)C(=O)/C=C1\c2nc3ccccc3cc2C(=O)N1c1ccc(Cl)cc1`, the IC50 was 320 nM. Compared with the last molecule, the IC50 is about 32-fold higher. The result for `CN(C(=O)/C=C1\c2nc3ccccc3cc2C(=O)N1c1ccc(Cl)cc1)c1ccc(O)cc1` reads 74 nM. The result for `CN(C(=O)/C=C1\c2nc3ccccc3cc2C(=O)N1c1ccc(Cl)cc1)c1ccccc1` reads 44 nM. Next, `CCN(Cc1ccccc1)C(=O)/C=C1\c2nc3ccccc3cc2C(=O)N1c1ccc(Cl)cc1`: 15 nM.
